Laboratory results as given in ChEMBL document CHEMBL4007469, “Design and synthesis of dalbergin analogues and evaluation of anti-osteoporotic activity” (Bioorg Med Chem Lett, 2017).
Active and inactive are the calls of the source. No cut-off for these calls is given here.

Assays:
[1] = Induction of osteoblast differentiation in mouse calvarial cells assessed as increase in BMP2 mRNA expression at 1 pM after 24 hrs by qRT-PCR method relative to control; format: functional, Calvarial cell
How it was run: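 Mouse calvarial osteoblasts exposed to 1 pM for 24 h; BMP2, RunX2 and COL1 mRNA by quantitative PCR with GAPDH as internal control. Mean ± SE of three independent experiments versus untreated cells.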

[2] = system: Mus musculus; experiment: Osteogenic activity in Balb/c mouse drill-hole fracture model assessed as increase in COL1 mRNA level at 1 mg/kg, po qd via gavage for 21 days by RT-PCR method relative to control
[3] = system: Mus musculus; experiment: Estrogenic effect in uterine of ovariectomized postmenopausal Balb/c mouse model assessed as total uterine area at 1 mg/kg, po qd via gavage for 6 weeks (reference value: 837.2 +/- 36.09 um2); format: ADME, organism-based; conditions: in vivo, 1008 h
[4] = system: Mus musculus; experiment: Anti-osteoporotic activity in ovariectomized postmenopausal Balb/c mouse model assessed as trabecular bone formation by measuring increase in bone volume fraction at 1 mg/kg, po qd via gavage for 6 weeks by micro CT-scan analysis relative to control; format: functional
How it was run: (§1)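 Female Balb/c mice, 8 weeks old, ovariectomized, 6 weeks osteopenia development, then 1.0 mg/kg/day or gum acacia vehicle by oral gavage once daily for 6 weeks (sham, OVx and treated groups). Bones collected after sacrifice for micro-CT of trabecular microarchitecture (BV/TV, Tb.N, Tb.Th, Tb.Sp, SMI) and biomechanical testing of femur and vertebrae (energy, stiffness); mean ± SE versus OVx.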

[5] = system: Mus musculus; experiment: Anti-osteoporotic activity in ovariectomized postmenopausal Balb/c mouse model assessed as increase in BMP2 gene expression in femur bone at 1 mg/kg, po qd via gavage for 6 weeks by RT-PCR method; format: functional, organism-based
How it was run: (§2)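 Eight-week-old female Balb/c mice, ovariectomized and left 6 weeks for osteopenia to develop; groups sham+vehicle, OVx+vehicle, OVx+1.0 mg/kg/day, dosed once daily by oral gavage for 6 weeks in gum acacia/distilled water vehicle. Mice kept at 21°C, 12 h light/dark, chow and water ad libitum. Femoral bone mRNA or serum measured after sacrifice; mean ± SE versus OVx group.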

[6] = system: Mus musculus; experiment: In vivo induction of osteogenesis in Balb/c mouse assessed as increase in Runx2 mRNA level in calvaria at 1 mg/kg/day, sc over calvarial surface for 5 consecutive days by RT-PCR method relative to control; format: functional
How it was run: (§3)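 Three-week-old Balb/c mice (3 per group) injected subcutaneously over the calvarial surface daily for 5 consecutive days at 0.1, 0.5, 1 and 5 mg/kg/day. Calvaria fixed in 4% formaldehyde, paraffin-embedded, H&E-stained; tetracycline and calcein (20 mg/kg each, ip) given for MAR/BFR histomorphometry; calvarial mRNA by RT-PCR. Mean ± SE, three independent experiments, versus untreated.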

[7] = system: Mus musculus; experiment: Anti-osteoporotic activity in ovariectomized postmenopausal Balb/c mouse model assessed as bone formation rate at 1 mg/kg, po qd via gavage for 6 weeks by fluorochromes tetracycline and calcein labeling based histomorphometric analysis (reference value: 0.098 +/- 0.01 um3.um2/day); format: functional
[8] = system: Mus musculus; experiment: In vivo induction of osteogenesis in Balb/c mouse assessed as bone formation at 0.5 to 1 mg/kg/day, sc over calvarial surface for 5 consecutive days by hematoxylin and eosin staining based fluorescence microscopic method; format: functional, organism-based; how it was run: as §3
[9] = system: Mus musculus; experiment: Osteogenic activity in Balb/c mouse drill-hole fracture model assessed as increase in Sox9 mRNA level at 1 mg/kg, po qd via gavage for 21 days by RT-PCR method
[10] = system: Mus musculus; experiment: Osteogenic activity in Balb/c mouse drill-hole fracture model assessed as trabecular thickness at 1 mg/kg, po qd via gavage for 21 days by micro-CT method (reference value: 0.111 +/- 0.006 millimeter)
[11] = system: Mus musculus; experiment: Estrogenic effect in uterine of ovariectomized postmenopausal Balb/c mouse model assessed as luminal area at 1 mg/kg, po qd via gavage for 6 weeks (reference value: 57.5 +/- 1.19 um2); format: ADME, organism-based; conditions: in vivo, 1008 h
[12] = system: Mus musculus; experiment: Anti-osteoporotic activity in ovariectomized postmenopausal Balb/c mouse model assessed as improvement in micro-artchitectural parameter in tibia by measuring trabecular thickness at 1 mg/kg, po qd via gavage for 6 weeks by micro CT-scan analysis (reference value: 0.0475 +/- 0.0005 millimeter); format: functional; how it was run: as §1
[13] = system: Mus musculus; experiment: Osteogenic activity in Balb/c mouse drill-hole fracture model assessed as trabecular separation at 1 mg/kg, po qd via gavage for 21 days by micro-CT method (reference value: 0.219 +/- 0.015 millimeter)
[14] = system: Mus musculus; experiment: In vivo induction of osteogenesis in Balb/c mouse assessed as bone formation at 0.5 to 1 mg/kg/day, sc over calvarial surface for 5 consecutive days; format: functional, organism-based; how it was run: as §3
[15] = system: Mus musculus; experiment: Anti-osteoporotic activity in ovariectomized postmenopausal Balb/c mouse model assessed as increase in ALP gene expression in femur bone at 1 mg/kg, po qd via gavage for 6 weeks by RT-PCR method; format: functional, organism-based; how it was run: as §2
[16] = system: Mus musculus; experiment: Anti-osteoporotic activity in ovariectomized postmenopausal Balb/c mouse model assessed as improvement in micro-artchitectural parameter in vertebrae by measuring trabecular thickness at 1 mg/kg, po qd via gavage for 6 weeks by micro CT-scan analysis (reference value: 0.047 +/- 0.001 millimeter); format: functional; how it was run: as §1
[17] = system: Mus musculus; experiment: In vivo induction of osteogenesis in Balb/c mouse assessed as increase in OCN mRNA level in calvaria at 1 mg/kg/day, sc over calvarial surface for 5 consecutive days by RT-PCR method relative to control; format: functional; how it was run: as §3
[18] = system: Mus musculus; experiment: Anti-osteoporotic activity in ovariectomized postmenopausal Balb/c mouse model assessed as induction of femur bone marrow cell mineralization at 1 mg/kg, po qd via gavage for 6 weeks measured on day 21 post dose by alizarin red-S staining based assay relative to control; format: functional
How it was run: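 Ovariectomized 8-week-old female Balb/c mice given 1.0 mg/kg/day orally by gavage for 6 weeks; bone marrow cells then cultured ex vivo. ALP activity read at 405 nm; mineralized nodules stained with Alizarin Red at day 21 of culture. Mean ± SE versus OVx group.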

[19] = system: Mus musculus; experiment: In vivo induction of osteogenesis in Balb/c mouse assessed as increase in ALP mRNA level in calvaria at 1 mg/kg/day, sc over calvarial surface for 5 consecutive days by RT-PCR method relative to control; format: functional; how it was run: as §3
[20] = system: Mus musculus; experiment: In vivo induction of osteogenesis in Balb/c mouse assessed as increase in bone formation rate in calvaria at 0.1 to 1 mg/kg/day, sc over calvarial surface for 5 consecutive days by fluorochromes tetracycline and calcein labeling based histomorphometric analysis; format: functional, organism-based; how it was run: as §3
[21] = system: Mus musculus; experiment: Anti-osteoporotic activity in ovariectomized postmenopausal Balb/c mouse model assessed as improvement in micro-artchitectural parameter in vertebrae by measuring structural model index at 1 mg/kg, po qd via gavage for 6 weeks by micro CT-scan analysis (reference value: 1.78 +/- 0.08); format: functional; how it was run: as §1
[22] = system: Mus musculus; experiment: Anti-osteoporotic activity in ovariectomized postmenopausal Balb/c mouse model assessed as increase in OPG gene expression in femur bone at 1 mg/kg, po qd via gavage for 6 weeks by RT-PCR method; format: functional, organism-based; how it was run: as §2

For `COc1cc2oc(=O)cc(-c3ccccc3)c2cc1OCCCCCN1CCN(C)CC1`, the “fold change (FC)” value [1] was 2, the “fold change (FC)” value [2] was 6 and the Activity [3] was 958.6 um2. The “fold change (FC)” value [4] was 1.5, the Activity [5] was “Active” and the “fold change (FC)” value [6] was 4. For the same compound, the Activity [7] was 0.163 um3.um2/day, the Activity [8] was “Active” and the Activity [9] was “Active”. For the same compound, the Activity [10] was 0.166 mm, the Activity [11] was 75.75 um2 and the Activity [12] was 0.052 mm. The Activity [13] was 0.164 mm, the Activity [14] was “Active” and the Activity [15] was “Active”. The Activity [16] was 0.0522 mm, the “fold change (FC)” value [17] was 4 and the Activity [18] was 50%. For the same compound, the “fold change (FC)” value [19] was 5, the Activity [20] was “Active” and the Activity_index [21] was 1.07. The Activity [22] was “Active”.
